Our source for the ΔTm, Activity and Stability values is ChEMBL document CHEMBL1909556, “Synthesis and properties of novel 2'-O-alkoxymethyl-modified nucleic acids” (Bioorg Med Chem Lett, 2011).

Active and inactive are the calls of the source. No cut-off for these calls is given here.

The test system of data set [1] is Nucleic Acid. Briefly: Binding affinity to A12 RNA assessed as change in melting temperature at 2 uM compound at pH 7. The class given is nucleic-acid assay.
The test system of data set [2] is Nucleic Acid. Briefly: Binding affinity to dA12 DNA assessed as change in melting temperature at 2 uM compound at pH 7. It counts as nucleic-acid assay.
The nature of data set [3]: Nuclease stability of compound assessed as snake venom phosphodiesterase-mediated degradation at 10 uM after 2 hrs by RP-HPLC analysis. The class given is physicochemical. Put shortly: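 Snake venom phosphodiesterase digestion at 4 × 10^-4 units/ml of 10 μM oligoribonucleotide for 2 h. Buffer was 50 mM Tris-HCl pH 8.5 with 72 mM NaCl and 14 mM MgCl2. The degradation ratio was estimated by reversed-phase HPLC.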

A word on the ΔTm: it is the change in melting temperature against a reference sample. Take `O=c1ccn([C@@H]2O[C@H](COP(=O)(O)O[C@H]3[C@@H](OCOCCCl)[C@H](n4ccc(=O)[nH]c4=O)O[C@@H]3COP(=O)(O)O[C@H]3[C@@H](OCOCCCl)[C@H](n4ccc(=O)[nH]c4=O)O[C@@H]3COP(=O)(O)O[C@H]3[C@@H](OCOCCCl)[C@H](n4ccc(=O)[nH]c4=O)O[C@@H]3COP(=O)(O)O[C@H]3[C@@H](OCOCCCl)[C@H](n4ccc(=O)[nH]c4=O)O[C@@H]3COP(=O)(O)O[C@H]3[C@@H](OCOCCCl)[C@H](n4ccc(=O)[nH]c4=O)O[C@@H]3COP(=O)(O)O[C@H]3[C@@H](OCOCCCl)[C@H](n4ccc(=O)[nH]c4=O)O[C@@H]3COP(=O)(O)O[C@H]3[C@@H](OCOCCCl)[C@H](n4ccc(=O)[nH]c4=O)O[C@@H]3COP(=O)(O)O[C@H]3[C@@H](OCOCCCl)[C@H](n4ccc(=O)[nH]c4=O)O[C@@H]3COP(=O)(O)O[C@H]3[C@@H](OCOCCCl)[C@H](n4ccc(=O)[nH]c4=O)O[C@@H]3COP(=O)(O)O[C@H]3[C@@H](OCOCCCl)[C@H](n4ccc(=O)[nH]c4=O)O[C@@H]3COP(=O)(O)O[C@H]3[C@@H](OCOCCCl)[C@H](n4ccc(=O)[nH]c4=O)O[C@@H]3CO)[C@@H](O)[C@H]2OCOCCCl)c(=O)[nH]1`: the ΔTm in the data set with Nucleic Acid [1] was determined as 11 °C. For the same compound, the outcome in the data set with Nucleic Acid [2] was inactive. The Stability result in data set [3] is “Unstable”. With `O=c1ccn([C@@H]2O[C@H](COP(=O)(O)O[C@H]3[C@@H](O)[C@H](n4ccc(=O)[nH]c4=O)O[C@@H]3COP(=O)(O)O[C@H]3[C@@H](O)[C@H](n4ccc(=O)[nH]c4=O)O[C@@H]3COP(=O)(O)O[C@H]3[C@@H](O)[C@H](n4ccc(=O)[nH]c4=O)O[C@@H]3COP(=O)(O)O[C@H]3[C@@H](O)[C@H](n4ccc(=O)[nH]c4=O)O[C@@H]3COP(=O)(O)O[C@H]3[C@@H](O)[C@H](n4ccc(=O)[nH]c4=O)O[C@@H]3COP(=O)(O)O[C@H]3[C@@H](O)[C@H](n4ccc(=O)[nH]c4=O)O[C@@H]3COP(=O)(O)O[C@H]3[C@@H](O)[C@H](n4ccc(=O)[nH]c4=O)O[C@@H]3COP(=O)(O)O[C@H]3[C@@H](O)[C@H](n4ccc(=O)[nH]c4=O)O[C@@H]3COP(=O)(O)O[C@H]3[C@@H](O)[C@H](n4ccc(=O)[nH]c4=O)O[C@@H]3COP(=O)(O)O[C@H]3[C@@H](O)[C@H](n4ccc(=O)[nH]c4=O)O[C@@H]3COP(=O)(O)O[C@H]3[C@@H](O)[C@H](n4ccc(=O)[nH]c4=O)O[C@@H]3CO)[C@@H](O)[C@H]2O)c(=O)[nH]1`, the ΔTm in the data set with Nucleic Acid [1] came out at 0 °C. In the case of `O=c1ccn([C@@H]2O[C@H](COP(=O)(O)O[C@H]3[C@@H](OCOCC(Cl)Cl)[C@H](n4ccc(=O)[nH]c4=O)O[C@@H]3COP(=O)(O)O[C@H]3[C@@H](OCOCC(Cl)Cl)[C@H](n4ccc(=O)[nH]c4=O)O[C@@H]3COP(=O)(O)O[C@H]3[C@@H](OCOCC(Cl)Cl)[C@H](n4ccc(=O)[nH]c4=O)O[C@@H]3COP(=O)(O)O[C@H]3[C@@H](OCOCC(Cl)Cl)[C@H](n4ccc(=O)[nH]c4=O)O[C@@H]3COP(=O)(O)O[C@H]3[C@@H](OCOCC(Cl)Cl)[C@H](n4ccc(=O)[nH]c4=O)O[C@@H]3COP(=O)(O)O[C@H]3[C@@H](OCOCC(Cl)Cl)[C@H](n4ccc(=O)[nH]c4=O)O[C@@H]3COP(=O)(O)O[C@H]3[C@@H](OCOCC(Cl)Cl)[C@H](n4ccc(=O)[nH]c4=O)O[C@@H]3COP(=O)(O)O[C@H]3[C@@H](OCOCC(Cl)Cl)[C@H](n4ccc(=O)[nH]c4=O)O[C@@H]3COP(=O)(O)O[C@H]3[C@@H](OCOCC(Cl)Cl)[C@H](n4ccc(=O)[nH]c4=O)O[C@@H]3COP(=O)(O)O[C@H]3[C@@H](OCOCC(Cl)Cl)[C@H](n4ccc(=O)[nH]c4=O)O[C@@H]3COP(=O)(O)O[C@H]3[C@@H](OCOCC(Cl)Cl)[C@H](n4ccc(=O)[nH]c4=O)O[C@@H]3CO)[C@@H](O)[C@H]2OCOCC(Cl)Cl)c(=O)[nH]1`, the ΔTm in the data set on Nucleic Acid [1] is 10.8 °C. The outcome with Nucleic Acid [2] was inactive. Besides, in data set [3], the Stability result is “Unstable”.

With `O=c1ccn([C@@H]2O[C@H](COP(=O)(O)O[C@H]3[C@@H](OCOCC(F)(F)F)[C@H](n4ccc(=O)[nH]c4=O)O[C@@H]3COP(=O)(O)O[C@H]3[C@@H](OCOCC(F)(F)F)[C@H](n4ccc(=O)[nH]c4=O)O[C@@H]3COP(=O)(O)O[C@H]3[C@@H](OCOCC(F)(F)F)[C@H](n4ccc(=O)[nH]c4=O)O[C@@H]3COP(=O)(O)O[C@H]3[C@@H](OCOCC(F)(F)F)[C@H](n4ccc(=O)[nH]c4=O)O[C@@H]3COP(=O)(O)O[C@H]3[C@@H](OCOCC(F)(F)F)[C@H](n4ccc(=O)[nH]c4=O)O[C@@H]3COP(=O)(O)O[C@H]3[C@@H](OCOCC(F)(F)F)[C@H](n4ccc(=O)[nH]c4=O)O[C@@H]3COP(=O)(O)O[C@H]3[C@@H](OCOCC(F)(F)F)[C@H](n4ccc(=O)[nH]c4=O)O[C@@H]3COP(=O)(O)O[C@H]3[C@@H](OCOCC(F)(F)F)[C@H](n4ccc(=O)[nH]c4=O)O[C@@H]3COP(=O)(O)O[C@H]3[C@@H](OCOCC(F)(F)F)[C@H](n4ccc(=O)[nH]c4=O)O[C@@H]3COP(=O)(O)O[C@H]3[C@@H](OCOCC(F)(F)F)[C@H](n4ccc(=O)[nH]c4=O)O[C@@H]3COP(=O)(O)O[C@H]3[C@@H](OCOCC(F)(F)F)[C@H](n4ccc(=O)[nH]c4=O)O[C@@H]3CO)[C@@H](O)[C@H]2OCOCC(F)(F)F)c(=O)[nH]1`, the ΔTm in the data set with Nucleic Acid [1] stood at 4.5 °C. With `CCOCO[C@@H]1[C@H](O)[C@@H](COP(=O)(O)O[C@H]2[C@@H](OCOCC)[C@H](n3ccc(=O)[nH]c3=O)O[C@@H]2COP(=O)(O)O[C@H]2[C@@H](OCOCC)[C@H](n3ccc(=O)[nH]c3=O)O[C@@H]2COP(=O)(O)O[C@H]2[C@@H](OCOCC)[C@H](n3ccc(=O)[nH]c3=O)O[C@@H]2COP(=O)(O)O[C@H]2[C@@H](OCOCC)[C@H](n3ccc(=O)[nH]c3=O)O[C@@H]2COP(=O)(O)O[C@H]2[C@@H](OCOCC)[C@H](n3ccc(=O)[nH]c3=O)O[C@@H]2COP(=O)(O)O[C@H]2[C@@H](OCOCC)[C@H](n3ccc(=O)[nH]c3=O)O[C@@H]2COP(=O)(O)O[C@H]2[C@@H](OCOCC)[C@H](n3ccc(=O)[nH]c3=O)O[C@@H]2COP(=O)(O)O[C@H]2[C@@H](OCOCC)[C@H](n3ccc(=O)[nH]c3=O)O[C@@H]2COP(=O)(O)O[C@H]2[C@@H](OCOCC)[C@H](n3ccc(=O)[nH]c3=O)O[C@@H]2COP(=O)(O)O[C@H]2[C@@H](OCOCC)[C@H](n3ccc(=O)[nH]c3=O)O[C@@H]2COP(=O)(O)O[C@H]2[C@@H](OCOCC)[C@H](n3ccc(=O)[nH]c3=O)O[C@@H]2CO)O[C@H]1n1ccc(=O)[nH]c1=O`, in the data set with Nucleic Acid [1], the ΔTm was -2.5 °C. For the same compound, the Stability result in data set [3] is given as “Unstable”.

In the case of `N#CCCOCO[C@@H]1[C@H](O)[C@@H](COP(=O)(O)O[C@H]2[C@@H](OCOCCC#N)[C@H](n3ccc(=O)[nH]c3=O)O[C@@H]2COP(=O)(O)O[C@H]2[C@@H](OCOCCC#N)[C@H](n3ccc(=O)[nH]c3=O)O[C@@H]2COP(=O)(O)O[C@H]2[C@@H](OCOCCC#N)[C@H](n3ccc(=O)[nH]c3=O)O[C@@H]2COP(=O)(O)O[C@H]2[C@@H](OCOCCC#N)[C@H](n3ccc(=O)[nH]c3=O)O[C@@H]2COP(=O)(O)O[C@H]2[C@@H](OCOCCC#N)[C@H](n3ccc(=O)[nH]c3=O)O[C@@H]2COP(=O)(O)O[C@H]2[C@@H](OCOCCC#N)[C@H](n3ccc(=O)[nH]c3=O)O[C@@H]2COP(=O)(O)O[C@H]2[C@@H](OCOCCC#N)[C@H](n3ccc(=O)[nH]c3=O)O[C@@H]2COP(=O)(O)O[C@H]2[C@@H](OCOCCC#N)[C@H](n3ccc(=O)[nH]c3=O)O[C@@H]2COP(=O)(O)O[C@H]2[C@@H](OCOCCC#N)[C@H](n3ccc(=O)[nH]c3=O)O[C@@H]2COP(=O)(O)O[C@H]2[C@@H](OCOCCC#N)[C@H](n3ccc(=O)[nH]c3=O)O[C@@H]2COP(=O)(O)O[C@H]2[C@@H](OCOCCC#N)[C@H](n3ccc(=O)[nH]c3=O)O[C@@H]2CO)O[C@H]1n1ccc(=O)[nH]c1=O`, the ΔTm in the data set with Nucleic Acid [1] was 2.8 °C. In addition, the Stability result in data set [3] was “Stable”. For `O=c1ccn([C@@H]2O[C@H](COP(=O)(O)O[C@H]3[C@@H](OCOCC(Cl)(Cl)Cl)[C@H](n4ccc(=O)[nH]c4=O)O[C@@H]3COP(=O)(O)O[C@H]3[C@@H](OCOCC(Cl)(Cl)Cl)[C@H](n4ccc(=O)[nH]c4=O)O[C@@H]3COP(=O)(O)O[C@H]3[C@@H](OCOCC(Cl)(Cl)Cl)[C@H](n4ccc(=O)[nH]c4=O)O[C@@H]3COP(=O)(O)O[C@H]3[C@@H](OCOCC(Cl)(Cl)Cl)[C@H](n4ccc(=O)[nH]c4=O)O[C@@H]3COP(=O)(O)O[C@H]3[C@@H](OCOCC(Cl)(Cl)Cl)[C@H](n4ccc(=O)[nH]c4=O)O[C@@H]3COP(=O)(O)O[C@H]3[C@@H](OCOCC(Cl)(Cl)Cl)[C@H](n4ccc(=O)[nH]c4=O)O[C@@H]3COP(=O)(O)O[C@H]3[C@@H](OCOCC(Cl)(Cl)Cl)[C@H](n4ccc(=O)[nH]c4=O)O[C@@H]3COP(=O)(O)O[C@H]3[C@@H](OCOCC(Cl)(Cl)Cl)[C@H](n4ccc(=O)[nH]c4=O)O[C@@H]3COP(=O)(O)O[C@H]3[C@@H](OCOCC(Cl)(Cl)Cl)[C@H](n4ccc(=O)[nH]c4=O)O[C@@H]3COP(=O)(O)O[C@H]3[C@@H](OCOCC(Cl)(Cl)Cl)[C@H](n4ccc(=O)[nH]c4=O)O[C@@H]3COP(=O)(O)O[C@H]3[C@@H](OCOCC(Cl)(Cl)Cl)[C@H](n4ccc(=O)[nH]c4=O)O[C@@H]3CO)[C@@H](O)[C@H]2OCOCC(Cl)(Cl)Cl)c(=O)[nH]1` the same measures were -0.8 °C and “Unstable”. As to `O=c1ccn([C@@H]2O[C@H](COP(=O)(O)O[C@H]3[C@@H](OCOCC(F)F)[C@H](n4ccc(=O)[nH]c4=O)O[C@@H]3COP(=O)(O)O[C@H]3[C@@H](OCOCC(F)F)[C@H](n4ccc(=O)[nH]c4=O)O[C@@H]3COP(=O)(O)O[C@H]3[C@@H](OCOCC(F)F)[C@H](n4ccc(=O)[nH]c4=O)O[C@@H]3COP(=O)(O)O[C@H]3[C@@H](OCOCC(F)F)[C@H](n4ccc(=O)[nH]c4=O)O[C@@H]3COP(=O)(O)O[C@H]3[C@@H](OCOCC(F)F)[C@H](n4ccc(=O)[nH]c4=O)O[C@@H]3COP(=O)(O)O[C@H]3[C@@H](OCOCC(F)F)[C@H](n4ccc(=O)[nH]c4=O)O[C@@H]3COP(=O)(O)O[C@H]3[C@@H](OCOCC(F)F)[C@H](n4ccc(=O)[nH]c4=O)O[C@@H]3COP(=O)(O)O[C@H]3[C@@H](OCOCC(F)F)[C@H](n4ccc(=O)[nH]c4=O)O[C@@H]3COP(=O)(O)O[C@H]3[C@@H](OCOCC(F)F)[C@H](n4ccc(=O)[nH]c4=O)O[C@@H]3COP(=O)(O)O[C@H]3[C@@H](OCOCC(F)F)[C@H](n4ccc(=O)[nH]c4=O)O[C@@H]3COP(=O)(O)O[C@H]3[C@@H](OCOCC(F)F)[C@H](n4ccc(=O)[nH]c4=O)O[C@@H]3CO)[C@@H](O)[C@H]2OCOCC(F)F)c(=O)[nH]1`, in the data set on Nucleic Acid [1], the ΔTm worked out at 3.5 °C.
